Measured values from ChEMBL document CHEMBL5137109, “Tunable Cysteine-Targeting Electrophilic Heteroaromatic Warheads Induce Ferroptosis” (J Med Chem, 2022).
One block for each compound: values may come before it. Active and inactive are the calls of the source. No cut-off for these calls is given here.

Experiments:
[1] = test system: NCI-H522; experiment: Cytotoxicity against human NCI-H522 cells assessed as reduction in cell viability incubated for 3 days by methylene blue staining based analysis; type: functional; details: NCI-H522, 72 h
[2] = test system: MDA-MB-468; experiment: Cytotoxicity against human MDA-MB-468 cells assessed as reduction in cell viability incubated for 3 days by methylene blue staining based analysis; type: functional; details: MDA-MB-468, 72 h
[3] = Cytotoxicity against mouse MEF cells assessed as reduction in cell viability incubated for 3 days by methylene blue staining based analysis; type: toxicity
[4] = test system: HCT-116; experiment: Cytotoxicity against human HCT-116 cells assessed as reduction in cell viability incubated for 3 days by methylene blue staining based analysis; type: functional; details: HCT-116, 72 h
[5] = test system: U2OS; experiment: Cytotoxicity against human U2OS cells assessed as reduction in cell viability incubated for 3 days by methylene blue staining based analysis; type: functional; details: 72 h
[6] = test system: MDA-MB-231; experiment: Cytotoxicity against human MDA-MB-231 cells assessed as reduction in cell viability incubated for 3 days by methylene blue staining based analysis; type: functional; details: MDA-MB-231, 72 h
[7] = test system: HeLa; experiment: Cytotoxicity against human HeLa cells assessed as reduction in cell viability incubated for 3 days by methylene blue staining based analysis; type: functional; details: 72 h
[8] = target: T1, Phospholipid hydroperoxide glutathione peroxidase GPX4 (Homo sapiens) (UniProt P36969); experiment: Binding affinity to GPX4 in human NCI-H522 cells assessed as increase in aggregation temperature at 0.5 uM incubated for 1 hr by CETSA analysis; type: cell-based
T1 sequence (whole entry): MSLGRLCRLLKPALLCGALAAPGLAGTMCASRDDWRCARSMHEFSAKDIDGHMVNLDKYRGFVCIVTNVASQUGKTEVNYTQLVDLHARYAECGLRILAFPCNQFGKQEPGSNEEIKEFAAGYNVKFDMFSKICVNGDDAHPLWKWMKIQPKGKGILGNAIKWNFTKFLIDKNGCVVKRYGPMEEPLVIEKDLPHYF
Procedure, shortened: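 Cells ~80% confluent treated 1 h (vehicle DMSO 0.1% v/v), trypsinized, washed, resuspended in PBS and aliquots heated at temperatures between 43–67 °C for 3 min. Cells then pelleted and lysed in NP-40/Tris buffer. Soluble fraction analysed by SDS-PAGE and western blot, and aggregation temperature compared with DMSO. Mean ± SD, n = 3, t-test.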

[9] = test system: NCI-H522; experiment: Cytotoxicity against human NCI-H522 cells assessed as reduction in cell viability incubated for 3 days in presence of ferroptosis inhibitor, liproxstatin-1 by methylene blue staining based analysis; type: functional; details: NCI-H522, 72 h
Procedure, shortened: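 NCI-H522 cells seeded at 25×10³/well (n=3), adhered overnight, then exposed to compound with or without liproxstatin-1 (0.25 μM). After 3 days, methylene blue staining with HCl elution and A668. Results given as % relative to DMSO control, mean ± SD, n=3, one-way ANOVA. Fold change is IC50 (with liproxstatin-1)/IC50 (alone).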

[10] = Ratio of IC50 for cytotoxicity against human NCI-H522 cells in presence of ferroptosis inhibitor, liproxstatin-1 to IC50 for cytotoxicity against human NCI-H522 cells; type: functional
Procedure, shortened: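 NCI-H522 cells, 25*10³/well (n=3), plated overnight, treated with compound with or without Liproxstatin-1 (0.25 μM). After 3 days, methylene blue in 50% ethanol fix/stain 30 min RT, dye dissolved in 0.1N HCl, A668. Fold change = IC₅₀ with Liproxstatin-1 / IC₅₀ without.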

[11] = test system: NCI-H522; experiment: Induction of lipid peroxidation in human NCI-H522 cells assessed as increase in C11-BODIPY oxidation at 0.5 uM incubated for 3 hrs by flow cytometry; type: functional, cell-based
Procedure, shortened: (§1)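 NCI-H522 cells (~70% density) plated in dishes overnight, then treated with compound or DMSO plus C11-BODIPY 581/591 (1 μM) added at treatment. After 3 h or 6 h, cells washed, trypsinized, resuspended in PBS with 2% FBS and analysed by flow cytometry (preferably 20×10³ cells). Oxidation compared with DMSO treatment.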

[12] = Cytotoxicity against human WI-38 cells assessed as reduction in cell viability incubated for 3 days by methylene blue staining based analysis; type: toxicity
[13] = test system: HT-1080; experiment: Cytotoxicity against human HT-1080 cells assessed as reduction in cell viability incubated for 3 days by methylene blue staining based analysis; type: functional; details: HT-1080, 72 h
[14] = target: T2, Thioredoxin reductase 1, cytoplasmic (Homo sapiens) (UniProt Q16881); experiment: Binding affinity to TXRD1 in human NCI-H522 cells at 10 uM incubated for 1 hr by Biotin-TAMRA pull down based western blot analysis; type: cell-based
T2 sequence (whole entry): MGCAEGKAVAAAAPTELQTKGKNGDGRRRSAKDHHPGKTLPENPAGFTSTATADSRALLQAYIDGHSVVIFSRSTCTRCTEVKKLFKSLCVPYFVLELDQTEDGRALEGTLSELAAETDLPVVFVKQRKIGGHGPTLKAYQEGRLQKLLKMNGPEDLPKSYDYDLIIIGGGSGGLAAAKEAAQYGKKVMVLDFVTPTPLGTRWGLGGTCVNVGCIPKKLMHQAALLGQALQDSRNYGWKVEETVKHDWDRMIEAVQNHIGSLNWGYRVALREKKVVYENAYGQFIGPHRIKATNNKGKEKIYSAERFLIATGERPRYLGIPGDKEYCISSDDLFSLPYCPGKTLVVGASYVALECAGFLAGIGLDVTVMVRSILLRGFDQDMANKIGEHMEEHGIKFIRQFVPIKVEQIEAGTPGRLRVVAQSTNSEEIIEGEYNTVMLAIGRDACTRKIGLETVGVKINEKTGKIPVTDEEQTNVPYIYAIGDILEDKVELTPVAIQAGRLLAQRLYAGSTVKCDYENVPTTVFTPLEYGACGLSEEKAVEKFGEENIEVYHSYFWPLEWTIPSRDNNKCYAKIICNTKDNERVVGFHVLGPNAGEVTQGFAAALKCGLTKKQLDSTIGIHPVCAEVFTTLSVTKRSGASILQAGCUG
Procedure, shortened: (§2)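 Probe or control given to cells for 1 h at 37 °C, two 10 cm dishes per treatment. Lysates precleared with streptavidin, then clicked to biotin-TAMRA azide (20 min RT plus 10 min 37 °C). Proteins precipitated, captured overnight on streptavidin beads and washed with RIPA/PBS. Bead eluates separated on 12.5% SDS-PAGE and immunoblotted, with milk blocking, primary antibody overnight at 4 °C, HRP secondary and ECL.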

[15] = Selectivity ratio of IC50 for human HCT-116 cells to IC50 for human NCI-H522 cells by methylene blue staining based analysis; type: functional
[16] = test system: NCI-H522; experiment: Cytotoxicity against human NCI-H522 cells assessed as time required to cause 50% irreversible cell death treated with compound followed by washing for every 30 mins for 6 hrs by methylene blue staining based analysis; type: functional
Procedure, shortened: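 NCI-H522 cells, 5*10³/well (n=3), plated overnight, then treated with compound or DMSO. Wells washed immediately after treatment and then at 30-min intervals up to 6 h; last wells not washed. Methylene blue in 50% ethanol fix/stain 30 min RT, dye dissolved in 0.1N HCl, A668. Each point taken as % survival of matching DMSO-treated cells.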

[17] = test system: NCI-H522; experiment: Induction of lipid peroxidation in human NCI-H522 cells assessed as increase in C11-BODIPY oxidation at 5 uM incubated for 6 hrs by flow cytometry relative to control; type: functional
Procedure, shortened: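 NCI-H522 cells at ~70% density, plated overnight, treated with compound or DMSO together with C11-BODIPY 581/591 (1 μM) for 3 h or 6 h. Cells then PBS-washed, trypsinised, resuspended in PBS with 2% FBS and read by flow cytometry, preferably 20*10³ cells. Oxidation compared with DMSO treatment.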

[18] = target: T1, Phospholipid hydroperoxide glutathione peroxidase GPX4 (Homo sapiens); experiment: Binding affinity to GPX4 in human NCI-H522 cells at 10 uM incubated for 1 hr by Biotin-TAMRA pull down based western blot analysis; type: cell-based; procedure, shortened: as §2
[19] = target: T3, Glutathione S-transferase omega-1 (Homo sapiens) (UniProt P78417); experiment: Binding affinity to GSTO1 in human NCI-H522 cells at 10 uM incubated for 1 hr by Biotin-TAMRA pull down based mass spectrometry; type: cell-based
T3 sequence (whole entry): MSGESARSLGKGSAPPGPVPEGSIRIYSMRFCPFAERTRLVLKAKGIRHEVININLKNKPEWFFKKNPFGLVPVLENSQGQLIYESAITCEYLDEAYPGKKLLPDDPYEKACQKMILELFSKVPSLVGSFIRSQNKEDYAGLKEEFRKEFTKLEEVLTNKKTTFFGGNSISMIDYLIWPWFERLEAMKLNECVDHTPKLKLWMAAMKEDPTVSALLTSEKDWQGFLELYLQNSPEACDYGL
Procedure, shortened: (§3)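 Cells ~70% density, five 10 cm dishes per treatment, exposed to alkyne probe or control for 1 h at 37 °C, then lysed (NP-40/Tris). Lysate precleared on streptavidin beads 2 h at 4 °C, then CuAAC with biotin-TAMRA azide, THPTA, CuSO4 and ascorbate for 30 min at RT. Proteins MeOH/CHCl3 precipitated, enriched overnight on streptavidin, checked by in-gel fluorescence. Reduced/alkylated, trypsin-digested, nano LC-MS/MS. Filtered at 1% FDR, ≥2 unique peptides.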

[20] = target: T2, Thioredoxin reductase 1, cytoplasmic (Homo sapiens); experiment: Binding affinity to TXRD1 in human NCI-H522 cells at 10 uM incubated for 1 hr by Biotin-TAMRA pull down based mass spectrometry; type: cell-based; procedure, shortened: as §3
[21] = target: T3, Glutathione S-transferase omega-1 (Homo sapiens); experiment: Binding affinity to GSTO1 in human NCI-H522 cells at 10 uM incubated for 1 hr by Biotin-TAMRA pull down based western blot analysis; type: cell-based; procedure, shortened: as §2
[22] = target: T1, Phospholipid hydroperoxide glutathione peroxidase GPX4 (Homo sapiens); experiment: Binding affinity to GPX4 in human NCI-H522 cells at 10 uM incubated for 1 hr by Biotin-TAMRA pull down based mass spectrometry; type: cell-based; procedure, shortened: as §3
[23] = test system: NCI-H522; experiment: Induction of lipid peroxidation in human NCI-H522 cells assessed as increase in C11-BODIPY oxidation at 10 uM incubated for 6 hrs by flow cytometry; type: functional, cell-based; procedure, shortened: as §1

Structure (SMILES): C#Cc1nc(C(=O)N2CCN(C(c3ccc(Cl)cc3)c3ccc(Cl)cc3)CC2)cs1
IC50 [1]: 17 nM
IC50 [2]: 84 nM
IC50 at 3 days [3]: 10 nM
IC50 [4]: > 1000 nM
IC50 [5]: 367 nM
IC50 [6]: 21 nM
IC50 [7]: 242 nM
deltaT [8]: 7 °C
IC50 [9]: 7890 nM
Ratio IC50 [10]: 464.353
Activity [11]: Active
IC50 at 3 days [12]: 22 nM
IC50 [13]: 19 nM

Activity [14]: Active
Structure (SMILES): C#CCNC(=O)c1csc(C#Cc2ccccc2)n1
IC50 [1]: > 40000 nM
IC50 [4]: > 40000 nM

Structure (SMILES): C#Cc1nc2ccccc2s1
IC50 [1]: 860 nM
IC50 [4]: 19600 nM
Ratio IC50 [15]: 22.8
IT50 [16]: 1.7 h
fold change (FC) [17]: >5

Activity [18]: Active
Activity [19]: Active
Activity [20]: Active
Activity [21]: Active
Activity [22]: Active
Structure (SMILES): C#CCNC(=O)c1csc(C#C)n1
IC50 [1]: 2100 nM
IC50 [4]: 19200 nM
Activity [23]: Active
